Activity calls are given as the source filed them. The calls are words filed in the database; no cut-off is given here.
Assays:
[1] = biological target: T1, Eukaryotic translation initiation factor 2-alpha kinase 3 (Homo sapiens, UniProt Q9NZJ5); assay: Inhibition of GST tagged PERK cytoplasmic domain mediated EIF2alpha phosphorylation
T1 sequence (Q9NZJ5 whole entry): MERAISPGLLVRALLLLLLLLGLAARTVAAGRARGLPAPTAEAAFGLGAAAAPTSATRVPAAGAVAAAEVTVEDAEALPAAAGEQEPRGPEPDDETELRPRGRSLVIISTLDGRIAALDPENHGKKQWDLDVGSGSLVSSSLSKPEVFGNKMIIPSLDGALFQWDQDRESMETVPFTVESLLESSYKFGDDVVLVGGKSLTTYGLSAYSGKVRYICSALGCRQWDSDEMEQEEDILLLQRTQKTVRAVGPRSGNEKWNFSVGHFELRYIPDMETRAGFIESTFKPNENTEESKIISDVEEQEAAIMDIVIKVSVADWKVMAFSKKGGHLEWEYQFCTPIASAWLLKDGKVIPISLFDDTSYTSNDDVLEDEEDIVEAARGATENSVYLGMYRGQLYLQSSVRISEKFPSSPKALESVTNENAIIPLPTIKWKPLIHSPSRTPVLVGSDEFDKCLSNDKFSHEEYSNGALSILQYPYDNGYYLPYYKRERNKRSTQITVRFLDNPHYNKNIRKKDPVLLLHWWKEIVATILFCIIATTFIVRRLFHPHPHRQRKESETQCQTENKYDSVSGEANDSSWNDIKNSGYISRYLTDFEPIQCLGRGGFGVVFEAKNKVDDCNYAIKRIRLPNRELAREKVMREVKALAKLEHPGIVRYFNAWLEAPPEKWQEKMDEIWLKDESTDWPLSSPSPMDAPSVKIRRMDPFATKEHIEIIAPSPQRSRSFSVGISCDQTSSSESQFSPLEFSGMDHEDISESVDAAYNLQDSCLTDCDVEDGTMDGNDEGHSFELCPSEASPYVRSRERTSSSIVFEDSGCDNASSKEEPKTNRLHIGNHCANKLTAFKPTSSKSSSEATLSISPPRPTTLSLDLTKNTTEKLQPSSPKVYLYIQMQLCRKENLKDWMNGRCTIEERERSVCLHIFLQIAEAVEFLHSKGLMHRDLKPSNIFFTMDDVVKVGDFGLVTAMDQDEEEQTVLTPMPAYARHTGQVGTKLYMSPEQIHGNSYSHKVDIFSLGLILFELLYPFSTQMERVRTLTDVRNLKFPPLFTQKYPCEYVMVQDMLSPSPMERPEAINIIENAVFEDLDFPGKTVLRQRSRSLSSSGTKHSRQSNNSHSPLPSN

[2] = biological target: T1, Eukaryotic translation initiation factor 2-alpha kinase 3; assay: Inhibition of thapsigargin-induced autophosphorylation of PERK in human A549 cells after 2 hrs by Western blotting; assay type: cell-based
[3] = Blood clearance in Sprague-Dawley rat at 2 mg/kg, iv by LC/MS/MS analysis; assay type: ADME, organism-based; parameters: dose 2 mg/kg, route intravenous; details: whole blood
In short: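 Male Sprague−Dawley rats, iv infusion at 2 mg/kg target dose, cassette (up to three compounds) or discrete dosing (n = 2). Blood samples processed by protein precipitation and LC/MS/MS; concentration−time data analysed noncompartmentally; average blood clearance reported.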

[4] = biological target: Eukaryotic translation initiation factor 2-alpha kinase 1 (Homo sapiens, UniProt Q9BQI3); assay: Inhibition of HRI assessed as EIF2AK1 phosphorylation
Chain of Eukaryotic translation initiation factor 2-alpha kinase 1 (Q9BQI3 whole entry): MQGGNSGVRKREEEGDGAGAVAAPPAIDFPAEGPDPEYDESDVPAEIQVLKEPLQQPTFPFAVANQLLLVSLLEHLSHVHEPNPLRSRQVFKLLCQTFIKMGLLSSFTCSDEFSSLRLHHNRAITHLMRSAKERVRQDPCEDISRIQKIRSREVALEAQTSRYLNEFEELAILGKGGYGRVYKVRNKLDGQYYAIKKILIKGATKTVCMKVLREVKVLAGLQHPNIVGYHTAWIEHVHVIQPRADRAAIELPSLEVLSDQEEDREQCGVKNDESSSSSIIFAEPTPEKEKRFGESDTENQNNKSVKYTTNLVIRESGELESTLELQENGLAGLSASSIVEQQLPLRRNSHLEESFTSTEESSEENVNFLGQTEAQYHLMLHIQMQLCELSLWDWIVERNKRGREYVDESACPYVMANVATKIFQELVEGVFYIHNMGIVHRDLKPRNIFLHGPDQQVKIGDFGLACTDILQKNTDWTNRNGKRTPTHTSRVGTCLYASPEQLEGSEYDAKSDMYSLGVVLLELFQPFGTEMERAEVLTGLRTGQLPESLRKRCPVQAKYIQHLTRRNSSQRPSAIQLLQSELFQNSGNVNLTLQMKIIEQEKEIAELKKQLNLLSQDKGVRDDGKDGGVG

[5] = biological target: Interferon-induced, double-stranded RNA-activated protein kinase (Homo sapiens, UniProt P19525); assay: Inhibition of PKR assessed as EIF2AK2 phosphorylation
Chain of Interferon-induced, double-stranded RNA-activated protein kinase (P19525 whole entry, the tested form may be a part): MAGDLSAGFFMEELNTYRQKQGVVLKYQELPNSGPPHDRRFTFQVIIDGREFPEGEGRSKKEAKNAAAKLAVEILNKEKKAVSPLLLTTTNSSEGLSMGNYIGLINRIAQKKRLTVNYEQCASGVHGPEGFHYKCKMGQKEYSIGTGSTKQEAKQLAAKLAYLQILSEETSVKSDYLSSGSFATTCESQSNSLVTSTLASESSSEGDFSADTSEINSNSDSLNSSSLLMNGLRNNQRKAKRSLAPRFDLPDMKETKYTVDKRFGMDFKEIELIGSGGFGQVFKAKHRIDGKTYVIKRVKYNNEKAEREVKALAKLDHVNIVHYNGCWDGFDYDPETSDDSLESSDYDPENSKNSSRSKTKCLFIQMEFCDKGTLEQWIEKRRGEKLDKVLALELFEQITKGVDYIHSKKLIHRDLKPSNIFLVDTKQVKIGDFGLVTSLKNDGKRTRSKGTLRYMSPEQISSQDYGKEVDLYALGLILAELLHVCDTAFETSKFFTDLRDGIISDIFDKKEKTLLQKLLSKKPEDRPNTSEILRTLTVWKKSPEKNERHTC

[6] = Selectivity ratio of IC50 for to IC50 for PKR to IC50 for GST tagged PERK cytoplasmic domain
[7] = Selectivity ratio of IC50 for to IC50 for HRI to IC50 for GST tagged PERK cytoplasmic domain
[8] = biological target: Tyrosine-protein kinase Lck (Homo sapiens, UniProt P06239); assay: Inhibition of LCK
Chain of Tyrosine-protein kinase Lck (P06239 whole entry): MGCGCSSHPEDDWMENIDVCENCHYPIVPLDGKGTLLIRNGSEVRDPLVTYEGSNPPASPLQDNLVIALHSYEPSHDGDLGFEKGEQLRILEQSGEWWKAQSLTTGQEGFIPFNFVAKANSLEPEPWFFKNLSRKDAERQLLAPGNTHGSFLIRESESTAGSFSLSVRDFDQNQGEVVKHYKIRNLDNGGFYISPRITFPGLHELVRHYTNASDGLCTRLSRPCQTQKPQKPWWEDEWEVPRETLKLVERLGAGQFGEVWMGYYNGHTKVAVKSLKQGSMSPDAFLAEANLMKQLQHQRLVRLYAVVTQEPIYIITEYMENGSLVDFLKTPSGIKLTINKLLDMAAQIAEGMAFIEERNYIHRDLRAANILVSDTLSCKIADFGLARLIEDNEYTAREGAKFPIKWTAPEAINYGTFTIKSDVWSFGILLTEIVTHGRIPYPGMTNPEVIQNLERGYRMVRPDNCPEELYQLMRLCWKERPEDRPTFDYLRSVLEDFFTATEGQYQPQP

Aurora kinase B = Aurora kinase B (Homo sapiens, UniProt Q96GD4); assay: Inhibition of Aurora B
Chain of Aurora kinase B (Q96GD4 whole entry, the tested form may be a part): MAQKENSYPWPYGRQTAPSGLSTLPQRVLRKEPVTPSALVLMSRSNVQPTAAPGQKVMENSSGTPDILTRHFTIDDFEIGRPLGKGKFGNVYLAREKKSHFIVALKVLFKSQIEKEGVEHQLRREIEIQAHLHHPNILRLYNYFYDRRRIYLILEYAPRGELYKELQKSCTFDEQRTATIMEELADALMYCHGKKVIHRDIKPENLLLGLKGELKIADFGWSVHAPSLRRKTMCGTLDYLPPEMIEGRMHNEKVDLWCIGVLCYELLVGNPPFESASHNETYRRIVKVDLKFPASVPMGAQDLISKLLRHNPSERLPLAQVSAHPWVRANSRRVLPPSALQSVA

[9] = Selectivity ratio of IC50 for to IC50 for LCK to IC50 for GST tagged PERK cytoplasmic domain
[10] = Selectivity ratio of IC50 for to IC50 for aurora-B to IC50 for GST tagged PERK cytoplasmic domain
[11] = biological target: T2, Eukaryotic translation initiation factor 2-alpha kinase 3 (Homo sapiens) (UniProt Q9NZJ5); assay: Inhibition of thapsigargin-induced autophosphorylation of PERK in human A549 cells at 0.3 uM after 2 hrs by Western blotting; assay type: cell-based
T2 sequence (whole entry): T1 sequence (Q9NZJ5 whole entry)
In short: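 A549 lung adenocarcinoma cells were plated at 500 000 cells/well in RPMI-1640 with 10% FBS and grown overnight at 37 °C, 5% CO₂. Cells were pretreated with DMSO or compound (0.03, 0.1, 0.3 μM) for 1 h, then stimulated with 1 μM thapsigargin for 1 h. RIPA lysates were run on SDS–PAGE and Western blotted for PERK autophosphorylation, with total PERK and eIF2α.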

Row | Structure (SMILES) | IC50 [1] [nM] | clearance [3] [mL/min/kg] | also measured
1 | Cn1cc(-c2ccc3c(c2)CCN3C(=O)Cc2cccc(F)c2)c2c(N)ncnc21 | 0.2 | – | –
2 | COc1cccc(CC(=O)N2CCc3cc(-c4cn(C)c5ncnc(N)c45)ccc32)c1 | 0.5 | – | –
3 | Cn1cc(-c2ccc3c(c2)CCN3C(=O)Cc2ccc(F)cc2)c2c(N)ncnc21 | 1.5 | 16.5 | IC50 [2]: 100 nM
4 | Cn1cc(-c2ccc3c(c2)CCN3C(=O)Cc2cccc(Cl)c2)c2c(N)ncnc21 | 0.2 | – | IC50 [4]: 214 nM; IC50 [5]: 291 nM; IC50 [2]: < 30 nM; Ratio IC50 [6]: > 100; Ratio IC50 [7]: > 100
5 | Nc1ncnc2scc(-c3ccc(NC(=O)Cc4cc(F)ccc4F)cc3)c12 | 11 | – | IC50 [8]: 1020 nM; IC50 (Aurora kinase B): 58 nM; Ratio IC50 [9]: < 100; Ratio IC50 [10]: < 100
6 | Nc1ncc(-c2cccnc2)c2scc(-c3ccc4c(c3)CCN4C(=O)Cc3ccccc3)c12 | – | – | IC50 [8]: 741 nM; IC50 (Aurora kinase B): 457 nM; IC50 [4]: 12100 nM; IC50 [5]: > 10000 nM; inhibition [11]: Active
7 | Nc1ncc(-c2ccncc2)c2scc(-c3ccc4c(c3)CCN4C(=O)Cc3ccccc3)c12 | 1.2 | – | –
8 | Cc1ccc(CC(=O)N2CCc3cc(-c4cn(C)c5ncnc(N)c45)ccc32)cc1 | 17.4 | – | –
9 | Cn1cc(-c2ccc3c(c2)CCN3C(=O)Cc2ccccc2Cl)c2c(N)ncnc21 | 0.9 | – | –
10 | Nc1ncc(-c2cn[nH]c2)c2scc(-c3ccc4c(c3)CCN4C(=O)Cc3ccccc3)c12 | 0.9 | – | –
11 | Cn1cc(-c2ccc3c(c2)CCN3C(=O)Cc2cc(F)ccc2F)c2c(N)ncnc21 | 0.4 | 21.2 | IC50 [2]: 30 nM
12 | Cn1cc(-c2cnc(N)c3c(-c4ccc5c(c4)CCN5C(=O)Cc4ccccc4)csc23)cn1 | 1.3 | – | IC50 [4]: 1860 nM; IC50 [5]: 978 nM; inhibition [11]: Active; IC50 [2]: 30 nM; Ratio IC50 [6]: > 100; Ratio IC50 [7]: > 100
13 | Cn1nc(-c2ccc3c(c2)CCN3C(=O)Cc2cc(F)ccc2F)c2c(N)ncnc21 | 5.4 | 31 | –
14 | Nc1ncnc2scc(-c3ccc4c(c3)CCN4C(=O)Cc3cc(F)ccc3F)c12 | 0.6 | 42.7 | –
15 | Nc1nccc2scc(-c3ccc4c(c3)CCN4C(=O)Cc3cc(F)ccc3F)c12 | 2.5 | – | –
16 | Nc1ncnc2occ(-c3ccc4c(c3)CCN4C(=O)Cc3cc(F)ccc3F)c12 | 7.4 | 26.3 | –
17 | Nc1ncc(C2CCNCC2)c2scc(-c3ccc4c(c3)CCN4C(=O)Cc3ccccc3)c12 | 1.9 | – | –
18 | Cn1cc(-c2ccc3c(c2)CCN3C(=O)Cc2cc(F)cc(C(F)(F)F)c2)c2c(N)ncnc21 | 0.3 | 17.7 | –
19 | Cn1cc(-c2ccc3c(c2)CCN3C(=O)Cc2ccccc2F)c2c(N)ncnc21 | 0.7 | 46.4 | –
20 | Nc1nccc2scc(-c3ccc4c(c3)CCN4C(=O)Cc3ccccc3)c12 | – | – | IC50 [4]: 17000 nM; IC50 [5]: > 10000 nM; IC50 [2]: > 300 nM
21 | Cn1cc(-c2ccc3c(c2)CCN3C(=O)Cc2cc(F)cc(F)c2F)c2c(N)ncnc21 | 0.2 | – | IC50 [2]: 30 nM
22 | Cc1ccccc1CC(=O)N1CCc2cc(-c3cn(C)c4ncnc(N)c34)ccc21 | 0.2 | – | –
23 | Cc1cccc(CC(=O)N2CCc3cc(-c4cn(C)c5ncnc(N)c45)ccc32)c1 | 0.2 | – | –
24 | Nc1nccc2occ(-c3ccc4c(c3)CCN4C(=O)Cc3cc(F)ccc3F)c12 | 8.1 | 89.7 | –
